# Dynein cargo inh = blocks dynein driven cargo transport along microtubules; 3617.4 mouse cells, GR-EGFP nuclear translocation imaging; test concentration mostly 20 µM; stimulated with dexamethasone, 1 µM; hits give low values; z-score, hits read low; 0.47% of 220,000 active; AID 1381;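 active = plate z-score of nuclear minus cytoplasmic receptor signal below a set negative limit, without overly bright fluorescence or cell loss, cut at about -3.5 in these data, passing the limit was not always enough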;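 also: z-score of nuclear minus cytoplasmic ring GR-EGFP intensity difference per well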
#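 Also added: dexamethasone, 1.0 µM final. Medium: tet-free, stripped-serum medium. Detection: fixed, Hoechst-stained cells imaged at 10x for EGFP. Read-out: nuclear-to-cytoplasmic GR-EGFP distribution per well. Times: induction 48 h, compound 1 h, agonist 30 min.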
# HSV augment = HSV replication enhancement; HSV replication augmentation in cells, fold increase; maximum fold increase; 0.005% of 220,000 active; in the data active = maximum fold increase above about 1.5; inconclusive = no clear call, values can overlap the other calls; tested in PC3 cells
# Autophagy HCS = modulators of autophagy; MEF GFP-LC3 puncta imaging; test concentration mostly 10 µM; calls only at 10 µM (by protocol); 0.98% of 190,000 active;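 active = percentage of spot-positive cells more than 3 SD above its plate mean, without a fluorescence outlier flag or 80% toxicity; inconclusive = no clear call, values can overlap the other calls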;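 also: spot-positive cell cutoff set from DMSO-treated cells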
# L929 necroptosis = blocks zVAD induced death of L929 cells. viability rescue, % at 10 µM. 0.38% of 220,000 active. L929 zVAD necroptosis rescue, ATP luminescence, 24 h; with zVAD 60 µM;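 active = activation, scaled between plate controls, above about 75%, limit read from the data; inactive = activation under that limit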;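 also: 0% = zVAD with DMSO and 100% = DMSO alone without zVAD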
# Furin inh = inhibitors of human furin; P09958; purified furin, fluorogenic substrate cleavage; inhibition, % at 20 µM or 30 µM; 0.061% of 220,000 active; AID 463115; in the data active = inhibition above about 25%
# Target sequence (P09958 108-714 limits assumed): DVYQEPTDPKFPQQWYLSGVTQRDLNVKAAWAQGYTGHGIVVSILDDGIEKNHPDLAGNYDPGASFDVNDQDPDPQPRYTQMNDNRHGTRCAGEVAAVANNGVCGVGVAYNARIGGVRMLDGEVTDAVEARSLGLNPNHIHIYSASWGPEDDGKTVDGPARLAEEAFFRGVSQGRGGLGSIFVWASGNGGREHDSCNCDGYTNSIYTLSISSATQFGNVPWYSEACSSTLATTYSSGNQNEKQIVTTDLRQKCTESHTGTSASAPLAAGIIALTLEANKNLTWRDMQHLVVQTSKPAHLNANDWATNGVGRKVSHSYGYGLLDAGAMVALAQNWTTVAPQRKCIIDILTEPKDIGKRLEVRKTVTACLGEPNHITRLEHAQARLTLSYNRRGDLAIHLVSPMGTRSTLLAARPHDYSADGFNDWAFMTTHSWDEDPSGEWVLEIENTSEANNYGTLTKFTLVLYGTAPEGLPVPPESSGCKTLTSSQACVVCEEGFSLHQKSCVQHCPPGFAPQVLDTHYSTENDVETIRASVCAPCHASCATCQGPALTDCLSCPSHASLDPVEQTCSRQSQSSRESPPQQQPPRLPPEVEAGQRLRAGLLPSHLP
# TNF death inh = blocks TNF-alpha induced death of Jurkat FADD-/- cells | Jurkat FADD-/- TNF necroptosis rescue, ATP luminescence, 24 h; 0 = TNF only, 100 = no-TNF cells | 0.068% of 220,000 active | activation (protection from cell death), % at 10 µM;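 active = activation, meaning protection from cell death, of at least 50% relative to plate controls; inactive = activation below 50%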;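 also: necroptosis triggered by 40 ng/mL TNF-alpha added together with compound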
# Numbers without * were called inactive; i = inactive; ? = inconclusive; . = not tested or not shown; + = active, no number. Sampled rows, rich in hits. Any-hit rate of the full collection: about 1.8%.
SMILES,Dynein cargo inh,HSV augment,Autophagy HCS,L929 necroptosis,Furin inh,TNF death inh
CN1CCN(C2=C(Cl)C(=O)N(c3cccc(Cl)c3)C2=O)CC1,-0.78,i,i,0,-12,-1
Cc1ccc(CNc2ccc3c(c2)OCO3)cc1,2.7,?,+,0,-6,-11
O=[N+]([O-])c1cccc(-c2ccc(/C=N/NC(=S)Nc3ccccc3)o2)c1,-1.3,?,+,0,-7,-8
Nc1cc(-c2cccc(Br)c2)nn1Cc1ccccc1,1.6,i,+,1,-1,3
Cc1ccc2c(c1)NC(=O)C(CC(=O)NCCCN1CCN(c3cc(C)ccc3C)CC1)O2 (stereo not given),-0.51,.,+,0,-33,0
COC(=O)c1c(SCC(=O)Nc2ccc(C)c(C)c2)nc(=O)[nH]c1C,2.2,i,.,0,2,0
Cc1cc(/C=C(\C#N)c2nc3ccccc3[nH]2)c(C)n1C,0.11,i,i,5,0,1
CC(=O)CCc1ccc(OCCCCN2CCC(Cc3ccccc3)CC2)cc1,-0.26,i,+,0,-22,-1
CCOC(=O)c1sc2nc(CSc3ccccc3)nc(N3CCCN(C)CC3)c2c1C,2.3,.,+,9,-7,2
COc1ccc(N=C2SC(C(N)=O)CC(=O)N2Cc2ccc3c(c2)OCO3)cc1 (stereo not given),0.58,i,.,1,-27,0
Cc1ccc(N(CCC(=O)NC(C)(C)C)S(=O)(=O)c2ccc(C)cc2)cc1,0.33,i,+,1,-20,0
C=CCNCC(=O)N1N=C(c2ccc3ccccc3c2)CC1c1ccc(OC)cc1 (stereo not given),-0.24,i,+,2,-21,-2
COC(=O)CSC1=C(C#N)C(c2ccc(C(C)C)cc2)CC(=O)N1 (stereo not given),-1.1,i,i,9,-17,56*
CCOC(=O)/C(=C\c1ccc([N+](=O)[O-])o1)NC(=O)c1ccccc1,3,i,+,0,-2,-3
Cc1ccc2nc(NC(=O)C3CCCN(S(=O)(=O)c4cccc5nonc45)C3)sc2c1 (stereo not given),0.7,i,.,1,-21,0
Cc1cccc(N(CC(=O)NCc2ccco2)C(=O)CCC(=O)Nc2nccs2)c1,-0.48,i,i,1,-26,0
O=c1c2c3c(sc2ncn1Cc1ccc(F)cc1)CCC3,-0.94,i,i,1,-21,93*
CCN(CC)C(=O)CSc1nc2ncccc2[nH]1,1.7,i,i,0,-5,0
CCC(=O)Nc1nc2ccc([N+](=O)[O-])cc2s1,-0.11,i,.,74,-22,-11
COc1ccc(/C=N/Nc2cc(N3CCCC3)nc(N3CCCC3)n2)cc1,-0.7,i,+,9,-12,2
COc1ccc(Nc2nc(-c3ccccc3)nc3ccccc23)cc1S(=O)(=O)N1CCOCC1,-0.66,i,.,1,-26,-10
O=C(C1COc2ccccc2O1)N1CCc2ccccc21 (stereo not given),-0.22,.,i,2,-22,89*
COC(=O)CCSCC(=O)N1N=C(c2ccc(OC)cc2)CC1c1cccc(OC)c1OC (stereo not given),-0.35,i,i,2,-25,0
Cn1cccc1/C=C1\CC(C(C)(C)C)C/C(=C\c2cccn2C)C1=O (stereo not given),-0.82,?,+,1,-11,-2
OC(CNCc1ccc(Cl)cc1)(c1ccccc1)c1ccc(F)cc1 (stereo not given),0.12,i,+,7,-8,2
SMILES,Dynein cargo inh,HSV augment,Autophagy HCS,L929 necroptosis,Furin inh,TNF death inh
COc1cc(CNCCO)cc(Cl)c1OCc1ccc(Cl)cc1Cl,7.2,i,+,9,4,2
CC(=O)Nc1cccc(C(=O)/C=C/c2ccc(C)cc2)c1,-0.34,i,i,-1,-7,-6
S=c1[nH]nc(Cc2noc3ccccc23)n1-c1ccccc1,-0.47,i,i,0,-29,-1
Cc1cc(C)n(-c2nc3sc4c(c3c(=O)[nH]2)CCCC4)n1,0.43,.,+,1,-5,-12
CC(C)(C)C(=O)c1sc2nc(-c3cccs3)cc(C(F)(F)F)c2c1N,-3.9,?,+,2,-25,-1
COc1ccccc1NC(=O)c1sc2nc(Cc3ccccc3)cc(C(F)(F)F)c2c1N,0.48,i,+,1,-1,1
COC(CNC(=O)C1CCCN1C(=O)OCc1ccccc1)OC (stereo not given),-0.29,i,i,2,-26,0
Cc1cccc(NC(=O)C(=O)NCCCc2ccccc2)c1,-0.21,i,i,0,-21,1
Cc1noc(C)c1COc1cccc(C(=O)Nc2ccc(C#N)cc2)c1,1.3,i,i,1,-7,-3
CN(C(=S)NC1CCCCC1)C1(c2ccccc2Cl)CCCCC1=O (stereo not given),-0.31,i,+,3,-18,-1
O=S(=O)(c1cccc2cccnc12)N1CCN(c2ccc(F)cc2)CC1,-0.94,i,i,4,-29,56*
COc1ccc(Cn2c(=O)c3[nH]cnc3n(-c3ccc(C)cc3)c2=O)cc1,0.3,i,.,1,-21,-1
Cc1cc(Cl)ccc1OC(C)C(=O)Nc1ccccc1N1CCOCC1 (stereo not given),-0.99,.,+,0,-11,-2
O=C(c1cccc(C(=O)N(c2ccccn2)C2CCCCC2)c1)N(c1ccccn1)C1CCCCC1,-0.51,i,i,0,-32,-2
CCN(CC)CCCNC(=O)CC1Sc2ccccc2NC1=O (stereo not given),0.048,i,i,0,-31,-1
O=[N+]([O-])c1ccc(N/N=C/c2cccc(O)c2O)c(S(=O)(=O)N2CCOCC2)c1,-0.21,i,+,5,-21,-3
Cc1onc(-c2c(F)cccc2Cl)c1C(=O)N1CCOC12CCCCC2,-0.72,i,i,2,-28,0
O=C(O)COc1ccccc1/C=N/NC(=O)CSc1nnc(SCc2ccccc2)s1,0.73,i,.,0,-21,1
N#Cc1c(-c2ccc(Br)cc2)cc(-c2cccnc2)nc1N,-0.77,i,i,0,-28,0
CC(=O)N1CCN(CC(=O)Nc2ccc([N+](=O)[O-])cc2Br)CC1,-0.11,i,i,-1,-8,2
O=C(NCCO)/C(=C\c1ccc([N+](=O)[O-])o1)NC(=O)c1ccccc1,-0.35,i,i,2,-6,-1

# Assay outcomes deposited in PubChem by several laboratories.
